ChEMBL document CHEMBL1131482 (J Med Chem, 1998)

Assays:
Mus musculus [1] = assay: Licking latency was measured after 30 min treatment (at dose=15 mg/kg) by using mouse hot plate test; format: functional
In short: (§1)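 Male Swiss-Webster mice (22-28 g), 23 ± 1 °C, 12-h light/dark cycle, food and water ad libitum. Hot plate at 52.5 ± 0.1 °C with licking latency as read-out and 45 s cutoff. Mice with pre-drug latency below 12 or over 18 s were rejected. Compounds given sc, 5-12 mice per test. Significance was assessed by Dunnett's two-tailed test, P < 0.05.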

Mus musculus [2] = assay: Licking latency was measured after 15 min treatment (at dose=15 mg/kg) by using mouse hot plate test; format: functional; in short: as §1
Mus musculus [3] = assay: Licking latency was measured after 30 min treatment (at dose=25 mg/kg) by using mouse hot plate test; format: functional; in short: as §1
Mus musculus [4] = species on record: Mus musculus; assay: Analgesic efficacy is expressed as percentage of that morphine, done on mouse.; format: functional
Mus musculus [5] = assay: Licking latency was measured before treatment (at dose=15 mg/kg) by using mouse hot plate test; format: functional; in short: as §1
Mus musculus [6] = assay: Licking latency was measured before treatment (at dose=25 mg/kg) by using mouse hot plate test; format: functional; in short: as §1
Mus musculus [7] = assay: Licking latency was measured after 45 min treatment (at dose=15 mg/kg) by using mouse hot plate test; format: functional; in short: as §1
Mus musculus [8] = assay: Licking latency was measured after 15 min treatment (at dose=25 mg/kg) by using mouse hot plate test; format: functional; in short: as §1
Mus musculus [9] = assay: MNTD:Maximal nontoxic dose of the compound, done on mouse; sc; format: functional
In short: (§2)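 Male Swiss-Webster mice dosed sc. The value is the highest dose causing no visible behavioural change (tremors, convulsions, hypomotility etc.), so that treated mice could not be told apart from untreated ones. Behaviour was scored by the Irwin method in groups of at least 10 animals.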

Mus musculus [10] = assay: MAD: minimal dose able to induce a statistically significant increase of the pain threshold, done on mouse; sc; format: functional
In short: (§3)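 Mouse hot plate test (52.5 ± 0.1 °C, 45 s cutoff) after sc dosing, in male Swiss-Webster mice. The value is the lowest dose giving a statistically significant rise in pain threshold. Dunnett's two-tailed test compared treated mice at maximum reaction time with pretest time, P < 0.05.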

Mus musculus [11] = assay: Licking latency was measured after 45 min treatment (at dose=25 mg/kg) by using mouse hot plate test; format: functional; in short: as §1
Mus musculus [12] = species on record: Mus musculus; assay: Analgesic efficacy is expressed as percentage of that epibatidine, done on mouse.; format: functional
K177 cell line [13] = assay: Cholinergic interactions was measured with FLIPR device on […] cells and given as EC50.; format: functional, cell-based; settings: Homo sapiens
In short: (§4)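 Cells were plated on poly(ethylenimine)-coated plates and used about 72 h later. Loading was Fluo-3 AM for 1 h at 37 °C, followed by washes in Hepes-salts buffer, pH 7.4. FLIPR recorded Ca2+ fluorescence over 5 min after agonist addition. Responses were normalized to 100 µM nicotine (100%) and unloaded cells (0%), and EC50 and intrinsic activity were derived from concentration-response curves.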

Mus musculus [14] = assay: Licking latency was measured after 45 min treatment (at dose=5 mg/kg) by using mouse hot plate test; format: functional; in short: as §1
Mus musculus [15] = assay: Licking latency was measured after 45 min treatment (at dose=20 mg/kg) by using mouse hot plate test; format: functional; in short: as §1
Mus musculus [16] = assay: Licking latency was measured after 45 min treatment (at dose=1 mg/kg) by using mouse hot plate test; format: functional; in short: as §1
Mus musculus [17] = assay: Licking latency was measured after 15 min treatment (at dose=10 mg/kg) by using mouse hot plate test; format: functional; in short: as §1
IMR-32 [18] = assay: Cholinergic interactions was measured with FLIPR device on cells of IMR-32 human neuroblastoma clonal line and given as Intrinsic activity; format: functional; in short: as §4
Mus musculus [19] = assay: Licking latency was measured after 30 min treatment (at dose=1 mg/kg) by using mouse hot plate test; format: functional; in short: as §1
Mus musculus [20] = assay: Licking latency was measured before treatment (at dose=10 mg/kg) by using mouse hot plate test; format: functional; in short: as §1
IMR-32 [21] = assay: Cholinergic interactions was measured with FLIPR device on IMR-32 cells of human neuroblastoma clonal line, given as effective dose; format: functional, cell-based; in short: as §4
Mus musculus [22] = assay: Licking latency was measured before treatment (at dose=5 mg/kg) by using mouse hot plate test; format: functional
In short: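 Male Swiss-Webster mice (22-28 g), 23 ± 1 °C, 12-h light/dark cycle. Hot plate at 52.5 ± 0.1 °C. Mice with pre-drug licking latency below 12 s or over 18 s were rejected. Cutoff 45 s. Compound given sc; latency read before dosing and at 15, 30 and 45 min. 5-12 mice per test.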

Mus musculus [23] = assay: Licking latency was measured before treatment (at dose=1 mg/kg) by using mouse hot plate test; format: functional; in short: as §1
Mus musculus [24] = assay: Maximal nontoxic dose of the compound, done on mouse; sc; format: functional; in short: as §2
Mus musculus [25] = assay: Minimal dose able to induce a statistically significant increase of the pain threshold, done on mouse; sc; format: functional; in short: as §3
Mus musculus [26] = assay: Licking latency was measured before treatment (at dose=20 mg/kg) by using mouse hot plate test; format: functional; in short: as §1
[27] = molecular target: Neuronal acetylcholine receptor; alpha4/beta2 (Rattus norvegicus, UniProt P09483+P12390); assay: Cholinergic interactions was measured as displaced [3H][…] from Nicotinic acetylcholine receptor alpha4-beta2 in rat brain membranes; format: cell membranes
Sequence of Neuronal acetylcholine receptor; alpha4/beta2 (P09483 whole entry): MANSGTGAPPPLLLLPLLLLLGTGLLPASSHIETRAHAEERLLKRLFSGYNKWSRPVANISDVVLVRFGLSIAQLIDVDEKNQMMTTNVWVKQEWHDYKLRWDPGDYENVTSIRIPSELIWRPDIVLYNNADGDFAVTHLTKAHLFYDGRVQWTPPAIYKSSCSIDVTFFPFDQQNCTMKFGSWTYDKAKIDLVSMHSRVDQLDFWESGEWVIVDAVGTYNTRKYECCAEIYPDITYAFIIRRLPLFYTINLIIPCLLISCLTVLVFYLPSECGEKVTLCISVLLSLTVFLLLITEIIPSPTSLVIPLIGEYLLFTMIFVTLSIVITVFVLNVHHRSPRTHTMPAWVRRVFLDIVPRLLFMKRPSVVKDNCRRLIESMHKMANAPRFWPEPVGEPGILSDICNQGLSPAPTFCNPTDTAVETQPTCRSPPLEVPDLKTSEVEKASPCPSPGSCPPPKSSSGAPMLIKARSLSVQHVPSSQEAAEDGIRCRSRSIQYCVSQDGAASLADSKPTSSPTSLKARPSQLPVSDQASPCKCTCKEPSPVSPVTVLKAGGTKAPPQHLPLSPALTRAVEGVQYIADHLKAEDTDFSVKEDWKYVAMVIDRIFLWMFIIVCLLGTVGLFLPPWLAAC
Sequence of Neuronal acetylcholine receptor; alpha4/beta2 (P12390 whole entry): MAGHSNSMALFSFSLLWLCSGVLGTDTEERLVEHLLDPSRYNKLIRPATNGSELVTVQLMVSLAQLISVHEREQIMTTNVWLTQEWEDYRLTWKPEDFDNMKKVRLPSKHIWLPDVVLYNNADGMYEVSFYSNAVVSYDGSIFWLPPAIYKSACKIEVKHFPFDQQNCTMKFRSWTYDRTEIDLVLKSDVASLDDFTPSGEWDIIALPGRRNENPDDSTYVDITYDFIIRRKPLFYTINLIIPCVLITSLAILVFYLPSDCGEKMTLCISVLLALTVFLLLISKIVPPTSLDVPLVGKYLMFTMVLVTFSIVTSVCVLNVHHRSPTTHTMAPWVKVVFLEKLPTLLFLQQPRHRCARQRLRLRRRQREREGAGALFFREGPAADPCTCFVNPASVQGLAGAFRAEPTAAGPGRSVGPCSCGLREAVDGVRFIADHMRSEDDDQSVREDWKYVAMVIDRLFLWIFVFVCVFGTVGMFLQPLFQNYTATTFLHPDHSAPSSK
In short: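 Rat cerebral cortical membranes were washed and resuspended in Tris-HCl 50 mM buffer, pH 7.4, then spun at 45000g. Samples held 150-200 µg protein and 0.7 nM [3H]-(-)-cytisine with varying modulator concentrations. Incubation was 75 min at 4 °C in triplicate. Nonspecific binding was defined with 10 µM (-)-nicotine.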

Mus musculus [28] = assay: Licking latency was measured after 15 min treatment (at dose=1 mg/kg) by using mouse hot plate test; format: functional; in short: as §1
TE-671 [29] = assay: Cholinergic interactions was measured with FLIPR device on TE671 cells and given as Intrinsic activity; format: functional, Homo sapiens; in short: as §4
Mus musculus [30] = assay: Licking latency was measured after 30 min treatment (at dose=10 mg/kg) by using mouse hot plate test; format: functional; in short: as §1
Mus musculus [31] = assay: Licking latency was measured after 15 min treatment (at dose=5 mg/kg) by using mouse hot plate test; format: functional; in short: as §1
K177 cell line [32] = assay: Cholinergic interactions was measured with FLIPR device on […] cells and given as Intrinsic activity; format: functional, Homo sapiens; in short: as §4
Mus musculus [33] = assay: Licking latency was measured after 30 min treatment (at dose=20 mg/kg) by using mouse hot plate test; format: functional; in short: as §1
Mus musculus [34] = assay: Licking latency was measured after 30 min treatment (at dose=5 mg/kg) by using mouse hot plate test; format: functional; in short: as §1
TE-671 [35] = assay: Cholinergic interactions was measured with FLIPR device on TE671 cells and given as Effective dose; format: functional, cell-based; settings: Homo sapiens; in short: as §4

Structure (SMILES): Clc1cccc(N2CC3CCC(C2)N3)n1
- Licking latency (Mus musculus [1]): 22.1 s
- Licking latency (Mus musculus [2]): 23.6 s
- Licking latency (Mus musculus [3]): 37 s
- Analgesic efficacy compared to morphine (Mus musculus [4]): 116%
- Licking latency (Mus musculus [5]): 13.5 s
- Licking latency (Mus musculus [6]): 14.6 s
- Licking latency (Mus musculus [7]): 22 s
- Licking latency (Mus musculus [8]): 31.9 s
- MNTD (Mus musculus [9]): 30 mg/kg
- MAD (Mus musculus [10]): 15 mg/kg
- Licking latency (Mus musculus [11]): 34.2 s
- Analgesic efficacy compared to epibatidine (Mus musculus [12]): 142%

Structure (SMILES): Clc1ccc(N2CC3CCC(C2)N3)nn1
- EC50 (K177 cell line [13]): 24 µM
- Licking latency (Mus musculus [14]): 26.5 s
- Efficacy (Mus musculus [4]): 136%
- Licking latency (Mus musculus [15]): 33.8 s
- Licking latency (Mus musculus [16]): 21.5 s
- Licking latency (Mus musculus [17]): 32.3 s
- Intrinsic activity (IMR-32 [18]): 122.6%
- Licking latency (Mus musculus [19]): 25.6 s
- Licking latency (Mus musculus [20]): 14.2 s
- EC50 (IMR-32 [21]): 12.2 µM
- Licking latency (Mus musculus [22]): 13.7 s
- Licking latency (Mus musculus [23]): 13.5 s
- MNTD (Mus musculus [24]): 30 mg/kg
- MAD (Mus musculus [25]): 1 mg/kg
- Licking latency (Mus musculus [26]): 14.3 s
- Ki [27]: 4.1 µM
- Licking latency (Mus musculus [28]): 21.5 s
- Intrinsic activity (TE-671 [29]): 9.6%
- Licking latency (Mus musculus [30]): 38.3 s
- Licking latency (Mus musculus [31]): 27.8 s
- Intrinsic activity (K177 cell line [32]): 164%
- Licking latency (Mus musculus [33]): 39.8 s
- Efficacy (Mus musculus [12]): 167%
- Licking latency (Mus musculus [34]): 28.5 s
- EC50 (TE-671 [35]): > 1000 µM
